Measurements taken from ChEMBL document CHEMBL4665664, “Discovery of Orally Active Hydroxyethylamine Based SPPL2a Inhibitors” (ACS Med Chem Lett, 2019).
In brackets after ≈: the same amount, converted by molar mass. Activity calls are given as the source filed them. The calls are words filed in the database; no cut-off is given here.

Tests used:
Beta-secretase 1 = Beta-secretase 1 (Homo sapiens, UniProt P56817); test: Inhibition of human BACE1 (46 to 435 residues) expressed in baculovirus infected insect cells using Ac-C(PT14)EVNLDAEWK-NH2 as substrate preincubated for 1 hr followed by substrate addition and measured after 1 hr by fluorescence based assay
Beta-secretase 2 = target: T1, Beta-secretase 2 (Homo sapiens, UniProt Q9Y5Z0); test: Inhibition of human BACE2 (63 to 466 residues) expressed in baculovirus infected insect cells using Ac-C(PT14)EVNLDAEWK-NH2 as substrate preincubated for 1 hr followed by substrate addition and measured after 1 hr by fluorescence based assay
T1 sequence (Q9Y5Z0 whole entry): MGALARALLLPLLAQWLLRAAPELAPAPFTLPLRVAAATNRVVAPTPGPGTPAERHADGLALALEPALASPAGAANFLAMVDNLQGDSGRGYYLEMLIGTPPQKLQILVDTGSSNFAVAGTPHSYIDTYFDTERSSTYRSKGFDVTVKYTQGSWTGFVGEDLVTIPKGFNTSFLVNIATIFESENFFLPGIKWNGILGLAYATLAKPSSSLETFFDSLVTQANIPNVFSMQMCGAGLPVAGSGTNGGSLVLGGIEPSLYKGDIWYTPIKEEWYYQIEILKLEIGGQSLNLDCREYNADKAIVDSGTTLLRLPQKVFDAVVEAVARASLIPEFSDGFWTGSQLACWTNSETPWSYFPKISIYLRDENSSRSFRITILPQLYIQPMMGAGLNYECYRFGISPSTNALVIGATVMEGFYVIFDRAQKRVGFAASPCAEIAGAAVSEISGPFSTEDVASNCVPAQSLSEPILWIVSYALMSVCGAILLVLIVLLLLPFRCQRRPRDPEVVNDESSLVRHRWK

Cathepsin D = Cathepsin D (Homo sapiens, UniProt P07339); test: Inhibition of human cathepsin D (1 to 412 residues) expressed in baculovirus infected insect cells using R-C(PT14)-KPILFFRLGWR-OH as substrate preincubated for 1 hr followed by substrate addition and measured after 1 hr by fluorescence based assay
Cathepsin E = target: T2, Cathepsin E (Homo sapiens, UniProt P14091); test: Inhibition of human cathepsin E isoform 1 (19 to 401 residues) expressed in Escherichia coli using R-C(PT14)KPILFFRLGWR-OH as substrate preincubated for 1 hr followed by substrate addition and measured after 1 hr by fluorescence based assay
T2 sequence (P14091 whole entry): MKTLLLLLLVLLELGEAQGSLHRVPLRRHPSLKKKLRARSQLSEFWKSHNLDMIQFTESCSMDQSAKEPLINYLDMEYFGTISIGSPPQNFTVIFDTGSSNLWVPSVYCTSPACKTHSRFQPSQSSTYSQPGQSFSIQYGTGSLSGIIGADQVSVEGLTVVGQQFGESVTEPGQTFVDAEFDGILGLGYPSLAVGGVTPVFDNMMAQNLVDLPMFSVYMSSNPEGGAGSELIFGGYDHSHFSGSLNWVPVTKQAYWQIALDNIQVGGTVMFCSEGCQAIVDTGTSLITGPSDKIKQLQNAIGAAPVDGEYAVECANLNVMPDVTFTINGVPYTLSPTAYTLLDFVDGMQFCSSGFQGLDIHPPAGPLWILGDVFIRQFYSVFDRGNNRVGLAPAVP

Renin = target: T3, Renin (Homo sapiens, UniProt P00797); test: Inhibition of human renin (67 to 406 residues) expressed in CHO cells using KHPWHLVIHT-C(PT14)-K as substrate preincubated for 1 hr followed by substrate addition and measured after 1 hr by fluorescence based assay
T3 sequence (P00797 whole entry): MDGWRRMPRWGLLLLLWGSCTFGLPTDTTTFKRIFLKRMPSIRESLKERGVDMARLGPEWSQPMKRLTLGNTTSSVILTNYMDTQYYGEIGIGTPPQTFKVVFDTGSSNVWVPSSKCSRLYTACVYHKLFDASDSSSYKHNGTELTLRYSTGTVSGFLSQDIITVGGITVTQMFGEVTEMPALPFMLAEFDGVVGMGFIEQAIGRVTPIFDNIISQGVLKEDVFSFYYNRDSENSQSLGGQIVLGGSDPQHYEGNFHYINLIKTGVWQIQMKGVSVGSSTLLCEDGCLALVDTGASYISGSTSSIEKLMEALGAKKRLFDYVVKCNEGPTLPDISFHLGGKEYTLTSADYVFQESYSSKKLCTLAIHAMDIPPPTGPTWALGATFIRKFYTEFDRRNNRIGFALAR

[1] = Equilibrium solubility of the compound in DMSO solution at pH 6.8 by saturation shake flask method; assay type: physicochemical
Outline: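 Equilibrium solubility by saturation shake-flask at pH 6.8, starting from DMSO solution.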

Gamma-secretase = test: Inhibition of gamma-secretase (unknown origin) expressed in HEK293 cells cotransfected with Notch1-VP16-GAL4 fusion and Gal4 luciferase reporter plasmid incubated for 24 hrs by luciferase reporter gene assay luminescence assay; assay type: cell-based, Homo sapiens
Mus musculus = test: In vivo inhibition of SPPL2a in mouse assessed as increase in CD74/p8 NTF accumulation in splenocytes lysates at 100 mg/kg, po administered as single dose and measured after 4 hrs post-dosing by western blot analysis; details: Lysate
[2] = target: T4, Signal peptide peptidase-like 2A (Homo sapiens, UniProt Q8TCT8); test: Inhibition of human SPPL2a expressed in HEK293 cells cotransfected with Gal4 luciferase reporter plasmid and VP16-TNFalpha(1-76)-NTF incubated for 24 hrs by luciferase reporter gene assay based luminescence assay; assay type: cell-based
T4 sequence (Q8TCT8 whole entry): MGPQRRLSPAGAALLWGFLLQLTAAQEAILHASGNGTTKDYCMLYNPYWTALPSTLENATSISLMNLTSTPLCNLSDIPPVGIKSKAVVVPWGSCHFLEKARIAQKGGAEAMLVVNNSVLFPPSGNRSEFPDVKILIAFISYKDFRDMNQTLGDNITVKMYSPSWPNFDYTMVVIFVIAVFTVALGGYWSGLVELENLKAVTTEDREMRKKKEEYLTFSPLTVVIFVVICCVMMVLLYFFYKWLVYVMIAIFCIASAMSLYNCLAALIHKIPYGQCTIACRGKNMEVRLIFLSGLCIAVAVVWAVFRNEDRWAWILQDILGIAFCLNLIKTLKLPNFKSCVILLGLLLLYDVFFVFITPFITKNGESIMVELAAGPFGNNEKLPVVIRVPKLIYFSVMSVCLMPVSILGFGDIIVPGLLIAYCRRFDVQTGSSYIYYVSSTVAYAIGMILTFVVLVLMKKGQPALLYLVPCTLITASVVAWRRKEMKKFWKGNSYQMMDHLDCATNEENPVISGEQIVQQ

[3] = Lipophilicity, logD of the compound in octanol-buffer at pH 7.4 by shake-flask equilibrium based LC/MS/MS analysis; assay type: physicochemical
Outline: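 log D determined at pH 7.4 by rapid-throughput octanol/buffer 96-well shake-flask equilibration, with LC/MS/MS quantification.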

Beta-secretase 1, sequence (P56817 whole entry, the tested form may be a part): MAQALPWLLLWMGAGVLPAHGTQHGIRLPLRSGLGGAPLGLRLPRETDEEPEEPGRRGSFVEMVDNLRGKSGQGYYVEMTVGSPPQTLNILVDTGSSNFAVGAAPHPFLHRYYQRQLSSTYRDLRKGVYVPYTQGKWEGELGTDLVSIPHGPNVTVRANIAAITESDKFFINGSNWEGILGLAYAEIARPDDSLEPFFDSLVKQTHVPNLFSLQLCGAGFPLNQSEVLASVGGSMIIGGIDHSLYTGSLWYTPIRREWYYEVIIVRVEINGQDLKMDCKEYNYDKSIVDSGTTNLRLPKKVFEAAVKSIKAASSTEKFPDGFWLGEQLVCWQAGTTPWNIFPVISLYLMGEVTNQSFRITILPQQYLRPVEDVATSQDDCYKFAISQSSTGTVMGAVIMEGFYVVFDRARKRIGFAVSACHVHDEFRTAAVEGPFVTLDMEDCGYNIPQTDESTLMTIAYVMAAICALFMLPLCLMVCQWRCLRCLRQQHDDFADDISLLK
Cathepsin D, sequence (P07339 65-162 limits assumed): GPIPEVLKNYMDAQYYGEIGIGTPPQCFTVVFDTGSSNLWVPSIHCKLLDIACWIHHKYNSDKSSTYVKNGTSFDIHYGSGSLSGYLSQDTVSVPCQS
Cathepsin D, sequence (P07339 169-412 limits assumed): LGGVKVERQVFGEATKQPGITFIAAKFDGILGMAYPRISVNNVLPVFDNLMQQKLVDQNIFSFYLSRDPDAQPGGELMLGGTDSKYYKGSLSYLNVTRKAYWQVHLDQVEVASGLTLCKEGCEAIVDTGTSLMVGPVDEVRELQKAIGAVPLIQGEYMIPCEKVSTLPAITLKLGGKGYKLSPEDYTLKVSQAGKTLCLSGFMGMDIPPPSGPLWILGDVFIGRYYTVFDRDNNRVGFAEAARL

**Q.** What does the source list for `CC(C)CN(C[C@H](O)[C@@H](N)c1ccccc1)S(=O)(=O)c1ccc(Cl)c(Cl)c1`?
**A.** IC50 (Beta-secretase 1): > 100 µM; IC50 (Beta-secretase 2): > 100 µM; IC50 (Cathepsin D): > 100 µM; IC50 (Cathepsin E): > 100 µM; IC50 (Renin): > 100 µM; solubility [1]: 34 µg/mL (≈ 78.8 µM); IC50 (Gamma-secretase): 4.8 µM

**Q.** Which IC50 (Gamma-secretase) does the source give for `N[C@@H](c1ccccc1)[C@@H](O)CN(C1CCC1)S(=O)(=O)c1ccc(Cl)c(Cl)c1` here?
**A.** 5.1 µM

**Q.** With `C[C@H](NC(=O)[C@@H](O)c1cc(F)cc(F)c1)C(=O)N[C@@H]1C(=O)N(C)c2ccccc2-c2ccccc21` as the molecule, how does the inhibition (Mus musculus) read?
**A.** Active

**Q.** For `N[C@@H](c1ccccc1)[C@@H](O)CN(C1COC1)S(=O)(=O)c1ccc(Cl)c(Cl)c1`, which IC50 (Gamma-secretase) is on record?
**A.** > 10 µM

**Q.** For `N[C@@H](c1ccccc1)[C@@H](O)CN(C1CCCCCC1)S(=O)(=O)c1ccc(Cl)c(Cl)c1`, which IC50 (Gamma-secretase) is on record?
**A.** 2.1 µM

**Q.** For `CC(C)ON(C[C@H](O)[C@@H](N)c1ccccc1)S(=O)(=O)c1ccc(Cl)c(Cl)c1`, which IC50 (Gamma-secretase) is on record?
**A.** 5.9 µM

**Q.** Which IC50 (Gamma-secretase) does the source give for `CC(C)(C)c1cccc(S(=O)(=O)N(C[C@H](O)[C@@H](N)c2ccccc2)C2CCC2)c1` here?
**A.** 3.7 µM

**Q.** With `N[C@@H](c1ccccc1)[C@@H](O)CN(C1CCC1)S(=O)(=O)c1ccc2scnc2c1` as the molecule, how does the IC50 (Gamma-secretase) read?
**A.** > 10 µM

**Q.** With `N[C@@H](c1ccccc1)[C@@H](O)CN(Cc1ccccc1)S(=O)(=O)c1ccc(Cl)c(Cl)c1` as the molecule, how does the IC50 (Gamma-secretase) read?
**A.** 3.4 µM

**Q.** Which IC50 [2] does the source give for `CC(C)CN(C[C@H](O)[C@@H](N)Cc1ccccc1)S(=O)(=O)c1ccc(Cl)c(Cl)c1` here?
**A.** 0.86 µM

**Q.** What about the logD [3] of the same molecule?
**A.** 3.1

**Q.** And the solubility [1]?
**A.** < 2 µg/mL

**Q.** With `CC(C)(C)c1ccc(S(=O)(=O)N(C[C@H](O)[C@@H](N)c2ccccc2)C2CCC2)cc1` as the molecule, how does the IC50 (Gamma-secretase) read?
**A.** 3.7 µM

**Q.** Which IC50 (Gamma-secretase) does the source give for `CC1(C)CCC(C)(C)c2cc(S(=O)(=O)N(C[C@H](O)[C@@H](N)c3ccccc3)C3CCC3)ccc21` here?
**A.** 1.8 µM

**Q.** Which results are given for `CC(C)CN(C[C@H](O)[C@H](Cc1ccccc1)NC(=O)OCc1ccccc1)S(=O)(=O)c1ccc(Cl)c(Cl)c1`?
**A.** IC50 [2]: 4.3 µM; logD [3]: > 4.6; solubility [1]: < 2 µg/mL

**Q.** Which IC50 (Gamma-secretase) does the source give for `CC(C)(O)CN(C[C@H](O)[C@@H](N)c1ccccc1)S(=O)(=O)c1ccc(Cl)c(Cl)c1` here?
**A.** > 10 µM

**Q.** For `CC1(N(C[C@H](O)[C@@H](N)c2ccccc2)S(=O)(=O)c2ccc(Cl)c(Cl)c2)CCC1`, which IC50 (Gamma-secretase) is on record?
**A.** 6.4 µM
